The results in this text go back to PubChem BioAssay.

Activity calls are given as the source filed them.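 Rule for the calls, unless noted: active = current rise at least 3 SD above the untreated control mean in each of two repeat wells; inactive = the rest.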

Experiment [1] addresses Potassium voltage-gated channel subfamily KQT member 1 (Homo sapiens) (UniProt P51787). In words: KCNQ1 channel current potentiators, confirmation, orthogonal assay for KCNQ1 potentiator project, IonWorks patch clamp, KCNQ1-CHO cells (AID 493184). The following applies: automated patch clamp current, at 10 µM. The method in brief: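 Probe or stimulus: depolarizing pulse to +40 mV from -90 mV; Material: CHO cells carrying KCNQ1; Compound: one dose, 10 µM final; Signal: automated voltage clamp, amphotericin B perforated patch; Read-out basis: percent current increase versus pre-compound level; Buffer or medium: pH 7.4 external bath; Replication: duplicates.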

In experiment [2] the target is Potassium voltage-gated channel subfamily E member 1 (Homo sapiens) + Potassium voltage-gated channel subfamily KQT member 1 (Homo sapiens) (UniProt P15382+P51787). In words: KCNQ1/KCNE1 complex potentiators, confirmation, selectivity assay for KCNQ1 potentiator project, thallium flux, CHO-K1 KCNQ1/E1 cells (AID 493186;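 active = mean duplicate activation above the buffer control mean plus 5 SD of those controls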). The conditions noted are these: FluxOR thallium flux, at 10 µM. In short, it runs like this:
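system = KCNQ1/E1-expressing stable CHO-K1 cell line | doses = single compound concentration per well | times = dye 90 min, compound 20 min, room temperature | measured by = FluxOR Tl+ flux fluorescence, kinetic read | evaluation = fluorescence rise relative to baseline, as percent of R-L3 response above buffer | controls = buffer and R-L3 | replicates = duplicate wells per compound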

Chain of Potassium voltage-gated channel subfamily KQT member 1 (Homo sapiens) (P51787 whole entry, looked up): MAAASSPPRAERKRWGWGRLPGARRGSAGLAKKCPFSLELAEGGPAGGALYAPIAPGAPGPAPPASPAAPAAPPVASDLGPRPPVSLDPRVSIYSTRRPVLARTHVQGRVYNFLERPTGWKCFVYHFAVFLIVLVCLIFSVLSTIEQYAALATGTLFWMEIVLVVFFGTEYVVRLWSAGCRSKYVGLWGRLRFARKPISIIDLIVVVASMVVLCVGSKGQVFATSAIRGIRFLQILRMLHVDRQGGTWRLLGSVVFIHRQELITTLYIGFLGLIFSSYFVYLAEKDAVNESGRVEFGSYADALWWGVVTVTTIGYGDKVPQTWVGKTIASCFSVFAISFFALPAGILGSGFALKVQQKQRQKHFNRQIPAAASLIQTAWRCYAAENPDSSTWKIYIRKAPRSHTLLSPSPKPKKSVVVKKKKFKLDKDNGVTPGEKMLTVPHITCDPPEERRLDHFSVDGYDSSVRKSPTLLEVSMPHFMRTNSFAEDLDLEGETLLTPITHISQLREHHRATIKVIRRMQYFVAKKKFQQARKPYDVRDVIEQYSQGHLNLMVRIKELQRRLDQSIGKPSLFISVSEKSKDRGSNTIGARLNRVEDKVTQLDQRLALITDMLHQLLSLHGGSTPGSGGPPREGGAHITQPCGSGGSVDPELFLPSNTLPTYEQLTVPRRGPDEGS
Chain of Potassium voltage-gated channel subfamily E member 1 (Homo sapiens) + Potassium voltage-gated channel subfamily KQT member 1 (Homo sapiens) (P51787 whole entry, looked up): as the sequence (P51787 whole entry, looked up) above

In the case of `CCN(CC)c1ncnc2sc3c(c12)CCC3`, the result in experiment [1] and in experiment [2] was inactive.

On to `Cc1nn(-c2cc(C(F)(F)F)ccc2Cl)c2nc(C(Cl)(Cl)Cl)[nH]c(=O)c12`, for which the outcome in experiment [1] was inactive.

As to `COc1cc(NC(=O)CSc2ncnc3sc4c(c23)CCC(C)C4)c(C(=O)O)cc1OC` (centres undefined), the outcome in experiment [1] was inactive.
